Reference: ChEMBL document CHEMBL4308903, “Synthesis of amides from (E)-3-(1-chloro-3,4-dihydronaphthalen-2-yl)acrylic acid and substituted amino acid esters as NorA efflux pump inhibitors of Staphylococcus aureus” (Bioorg Med Chem, 2019)
Calls of active or inactive are those of the source. The rule behind the calls is not given here.

What was measured:
[1] = target: T1, Quinolone resistance protein NorA (Staphylococcus aureus) (UniProt P0A0J7); assay: Inhibition of NorA in Staphylococcus aureus 1199B assessed as minimum concentration required to effectively reduce ciprofloxacin MIC by four fold by broth checkerboard microdilution method
T1 sequence (whole entry): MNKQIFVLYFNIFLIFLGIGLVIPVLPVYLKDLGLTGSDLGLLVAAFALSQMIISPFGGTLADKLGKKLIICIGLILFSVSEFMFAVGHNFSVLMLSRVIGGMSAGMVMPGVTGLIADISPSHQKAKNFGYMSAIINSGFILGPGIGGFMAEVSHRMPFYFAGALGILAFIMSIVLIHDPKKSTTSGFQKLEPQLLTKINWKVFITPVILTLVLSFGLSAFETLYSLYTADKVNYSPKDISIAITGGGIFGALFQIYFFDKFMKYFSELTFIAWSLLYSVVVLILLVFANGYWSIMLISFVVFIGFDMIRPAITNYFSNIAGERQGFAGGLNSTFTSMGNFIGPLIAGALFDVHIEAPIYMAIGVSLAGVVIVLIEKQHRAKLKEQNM
Outline: (§1)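 Broth checkerboard microdilution in cation-adjusted Mueller–Hinton broth. Compounds tested at seven concentrations (50-0.7 μg/mL) against twofold serial dilutions of ciprofloxacin (32-0.06 μg/mL). MEC is the minimum concentration that lowers the ciprofloxacin MIC fourfold. Piperine and SK-20 served as reference EPIs.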

[2] = target: T1, Quinolone resistance protein NorA (Staphylococcus aureus); assay: Inhibition of NorA in Staphylococcus aureus 1199B assessed as reduction in ethidium bromide efflux at 50 uM measured over 5 mins interval for 30 mins by fluorescence assay relative to control
Staphylococcus aureus [3] = assay: Potentiation of ciprofloxacin-induced antibacterial activity in Staphylococcus aureus 1199 assessed as reduction in ciprofloxacin MIC at 0.8 to 50 ug/ml by broth checkerboard microdilution method relative to control; type: functional; outline: as §1
Staphylococcus aureus [4] = assay: Potentiation of ciprofloxacin-induced antibacterial activity in norA-deleted Staphylococcus aureus K1758 assessed as reduction in ciprofloxacin MIC at 0.8 to 50 ug/ml by broth checkerboard microdilution method relative to control; type: functional; outline: as §1
[5] = target: T1, Quinolone resistance protein NorA (Staphylococcus aureus); assay: Inhibition of NorA in Staphylococcus aureus 1199B assessed as assessed as potentiation of ciprofloxacin-induced antibacterial activity by measuring reduction in ciprofloxacin MIC at 25 to 50 ug/ml by broth checkerboard microdilution method relative to control; outline: as §1
HepG2 = assay: Cytotoxicity against human HepG2 cells assessed as reduction in cell viability at 100 uM after 24 hrs by MTT assay; type: cell-based; settings: hepg2, 24 h
Outline: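 HepG2 monolayer (1×10^6 cells/well) in high-glucose DMEM exposed to 50 and 100 μM in triplicate for 24 h at 37°C, 5% CO2. MTT added, then formazan absorbance read at 570 nm. Percent cytotoxicity calculated against tamoxifen positive control (10 and 20 µg/mL) and untreated healthy cells.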

[6] = target: T1, Quinolone resistance protein NorA (Staphylococcus aureus); assay: Inhibition of NorA Staphylococcus aureus 1199B assessed as reduction in ethidium bromide efflux at 6.25 to 50 uM measured at 5 mins interval for 30 mins by fluorescence assay relative to control
Staphylococcus aureus [7] = assay: Growth inhibition of Staphylococcus aureus 1199 at 50 ug/ml by broth microdilution method; type: organism-based
Staphylococcus aureus [8] = assay: Growth inhibition of norA-deleted Staphylococcus aureus K1758 at 50 ug/ml by broth microdilution method; type: organism-based
Outline: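 MIC determined by broth microdilution in cation-adjusted Mueller–Hinton broth following CLSI guidelines. MIC is the lowest concentration giving no visible growth.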

[9] = target: T1, Quinolone resistance protein NorA (Staphylococcus aureus); assay: Inhibition of NorA in Staphylococcus aureus 1199B assessed as […] at 25 uM measured at 5 mins interval for 60 mins by fluorescence assay relative to control; settings: in the assay text read “for 30 mins” for “for 60 mins”
Outline: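 Ethidium bromide accumulation measured in SA-1199B cells preloaded with ethidium bromide, with compound at 25 μM. Fluorescence gain (excitation 530 nm, emission 600 nm) recorded at 5-min intervals.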

[10] = target: T1, Quinolone resistance protein NorA (Staphylococcus aureus); assay: Inhibition of NorA in Staphylococcus aureus 1199B assessed as reduction in ethidium bromide efflux at 50 uM measured after 5 mins by fluorescence assay relative to control
Outline: (§2)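 SA-1199B grown on tryptone soya agar. Ethidium bromide efflux followed by fluorescence (excitation 530 nm, emission 600 nm) over 5 min with compound at 0–50 μM. Run in triplicate. Percent inhibition calculated from mean values against the no-inhibitor control.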

[11] = target: T1, Quinolone resistance protein NorA (Staphylococcus aureus); assay: Inhibition of NorA Staphylococcus aureus 1199B assessed as reduction in ethidium bromide efflux at 6.25 to 50 uM measured after 5 mins by fluorescence assay relative to control; outline: as §2
Staphylococcus aureus [12] = assay: Potentiation of ciprofloxacin-induced antibacterial activity in Staphylococcus aureus 1199 assessed as minimum concentration required to effectively reduce ciprofloxacin MIC by four fold by broth checkerboard microdilution method; type: functional; settings: read-out: MEC; outline: as §1

| MEC [1] [µg/mL] | inhibition [2] [%] | fold change (FC) [5] | inhibition [6] | inhibition [9] | inhibition [10] [%] | inhibition [11] [%] | Compound | fold change (FC) (Staphylococcus aureus [3]) | fold change (FC) (Staphylococcus aureus [4]) | Activity (HepG2) | growth inhibition (GI) (Staphylococcus aureus [7]) | growth inhibition (GI) (Staphylococcus aureus [8]) | minimal effective concentration (Staphylococcus aureus [12]) [µg/mL] |
| --- | --- | --- | --- | --- | --- | --- | --- | --- | --- | --- | --- | --- | --- |
| 1.5 | 85.2 | 16 | > 80% | Active |  |  | COC(=O)[C@H](Cc1ccc(O)cc1)NC(=O)/C=C/C1=C(Cl)c2ccccc2CC1 | 4 | 0 | Non-Toxic | Non-Toxic | Non-Toxic |  |
| 1.5 | 83.9 | 16 | > 80% | inactive |  |  | COC(=O)[C@H](Cc1c[nH]c2ccccc12)NC(=O)/C=C/C1=C(Cl)c2ccccc2CC1 | 4 | 0 | Non-Toxic | Non-Toxic | Non-Toxic |  |
| 12.5 |  |  |  |  | 48 |  | COC(=O)[C@H](Cc1ccccc1)NC(=O)/C=C/C1=C(Cl)c2ccccc2CC1 | 0 | 0 |  | Non-Toxic | Non-Toxic |  |
| > 50 |  |  |  |  |  |  | COC(=O)CCCNC(=O)/C=C/C1=C(Cl)c2ccccc2CC1 | 0 | 0 |  | Non-Toxic | Non-Toxic |  |
| 25 |  |  |  |  |  |  | COC(=O)[C@H](C)NC(=O)/C=C/C1=C(Cl)c2ccccc2CC1 | 0 | 0 |  | Non-Toxic | Non-Toxic |  |
| 3.12 |  |  |  |  | 67.2 | 67.2 | COC(=O)[C@@H](NC(=O)/C=C/C1=C(Cl)c2ccccc2CC1)C(C)C | 2 | 0 |  | Non-Toxic | Non-Toxic |  |
|  |  |  | Active | Active |  |  | COC(=O)[C@H]1[C@H]2C[C@@H]3c4[nH]c5cc(OC)ccc5c4CCN3C[C@H]2C[C@@H](OC(=O)c2cc(OC)c(OC)c(OC)c2)[C@@H]1OC [RESERPINE] | 2 | 0 |  | Non-Toxic | Non-Toxic |  |
| > 50 |  |  |  |  |  |  | COC(=O)CC1(NC(=O)/C=C/C2=C(Cl)c3ccccc3CC2)CCCCC1 | 0 | 0 |  | Non-Toxic | Non-Toxic |  |
| 6.25 | 68.8 |  |  |  |  |  | CCC(/C=C/C(=O)N1CCCCC1)=C\c1ccc2c(c1)OCO2 | 4 | 0 |  | Non-Toxic | Non-Toxic |  |
| 12.5 |  |  |  |  | 56.2 |  | COC(=O)[C@H](CC(C)C)NC(=O)/C=C/C1=C(Cl)c2ccccc2CC1 | 2 | 0 |  | Non-Toxic | Non-Toxic |  |
| 12.5 |  |  |  |  | 41.4 |  | COC(=O)C(C)(C)NC(=O)/C=C/C1=C(Cl)c2ccccc2CC1 | 0 | 0 |  | Non-Toxic | Non-Toxic |  |
| 12.5 |  |  |  |  | 52.6 |  | COC(=O)[C@H]1CCCN1C(=O)/C=C/C1=C(Cl)c2ccccc2CC1 | 0 | 0 |  | Toxic | Toxic |  |
| 12.5 |  |  |  |  | 58.2 |  | CC[C@@H](C)[C@H](NC(=O)/C=C/C1=C(Cl)c2ccccc2CC1)C(=O)OC | 2 | 0 |  | Non-Toxic | Non-Toxic |  |
| > 50 |  |  |  |  |  |  | COC(=O)CC1(NC(=O)/C=C/C2=C(Cl)c3ccccc3CC2)CCC(C(C)(C)C)CC1 (configuration not stated) | 0 | 0 |  | Non-Toxic | Non-Toxic |  |
| 6.25 |  |  |  |  | 80.3 | > 80 | COC(=O)[C@@H]1CCCN1C(=O)/C=C/C1=C(Cl)c2ccccc2CC1 | 2 | 0 |  | Non-Toxic | Non-Toxic | 50 |
| > 50 |  |  |  |  |  |  | COC(=O)CNC(=O)/C=C/C1=C(Cl)c2ccccc2CC1 | 0 | 0 |  | Non-Toxic | Non-Toxic |  |
| 25 |  |  |  |  |  |  | COC(=O)CCNC(=O)/C=C/C1=C(Cl)c2ccccc2CC1 | 0 | 0 |  | Non-Toxic | Non-Toxic |  |
